# Laboratory results from ChEMBL document CHEMBL1131063 (J Med Chem, 1998).
# What was measured:
# Mus musculus [1] = experiment: Inhibitory activity against carrageenan induced paw edema at a oral dose of 10 mg/kg in mouse 3 hours after carrageenan administration; assay type: functional
# Outline: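 Female Swiss mice (20–25 g), fasted 12 h with water available, in groups of six, dosed orally (0.5 mL) in ethanol/Tween 80/water 5:5:90 1 h before subplantar injection of 0.05 mL 3% w/v carrageenan into right hind paw. Paw volumes read by plethysmometer; edema = injected minus contralateral volume; percent inhibition vs vehicle controls; ANOVA with Dunnett's test.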
# Mus musculus [2] = experiment: Inhibitory activity against carrageenan induced paw edema at a oral dose of 10 mg/kg in mouse 5 hours after carrageenan administration; assay type: functional
# Outline: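 Female Swiss mice (20–25 g) were fasted 12 h and dosed orally in ethanol/Tween 80/water (5:5:90), n = 6 per group. One hour later, 0.05 mL of 3% carrageenan was injected subplantar into the right hind paw. Edema was injected minus contralateral paw volume by plethysmometer, expressed as % inhibition versus control. ANOVA with Dunnett's test.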
# [3] = system: Phospholipase A2 (Naja naja); experiment: Inhibitory activity against naja naja secretory Phospholipase A2 at 10 uM; details: snake
# [4] = target: Phospholipase A2, major isoenzyme (Sus scrofa) (UniProt P00592); experiment: Inhibitory activity against Porcine pancreatic secretory Phospholipase A2 at 10 uM
# Outline: (§1)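 Enzyme diluted in 100 mM Tris-HCl, 1 mM CaCl2, pH 7.5; preincubated 5 min at 37 °C with test compound or vehicle, then 15 min with autoclaved oleate-labeled membranes as substrate. Stopped with ice-cold BSA in saline (final 0.07% w/v), centrifuged 2500g 10 min at 4 °C. Supernatant radioactivity counted by liquid scintillation; percent inhibition at 10 μM, means ± SEM, n = 6.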
# [5] = target: T1, Phospholipase A2, membrane associated (Homo sapiens) (UniProt P14555); experiment: Inhibitory activity against human synovial Phospholipase at 10 uM; outline: as §1
# T1 sequence (whole entry): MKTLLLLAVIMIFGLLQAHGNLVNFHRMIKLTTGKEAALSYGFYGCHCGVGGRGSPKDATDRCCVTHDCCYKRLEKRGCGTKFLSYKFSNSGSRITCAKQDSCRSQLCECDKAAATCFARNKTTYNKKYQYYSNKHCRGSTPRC
# [6] = target: T2, Phospholipase A2 (Apis mellifera) (UniProt P00630); experiment: Inhibitory activity against bee secretory Phospholipase A2 enzyme at 10 uM
# T2 sequence (whole entry): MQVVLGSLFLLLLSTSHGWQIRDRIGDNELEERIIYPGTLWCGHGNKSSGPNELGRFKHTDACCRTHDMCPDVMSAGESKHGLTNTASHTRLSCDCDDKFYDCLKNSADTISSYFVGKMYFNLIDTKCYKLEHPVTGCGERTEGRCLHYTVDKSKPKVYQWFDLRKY
# [7] = target: T2, Phospholipase A2 (Apis mellifera); experiment: Inhibitory activity against bee secretory Phospholipase A2 enzyme when pre-incubated with Tris buffer for 60 minutes
# Outline: (§2)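 Bee venom PLA2 was incubated at 41 °C with the test compound or methanol (control) in 100 mM Tris-HCl, 1 mM CaCl2, pH 7.5, for varied preincubation times. It was then diluted 2-fold with Tris buffer or with hydroxylamine (final 50 mM, pH 7.5) and held 2 h at 41 °C. PLA2 activity was then assayed. Final compound concentrations were 5–50 μM. n = 6.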
# [8] = target: T2, Phospholipase A2 (Apis mellifera); experiment: Inhibitory activity against bee secretory Phospholipase A2 enzyme when pre-incubated with Hydroxylamine for 5 minutes; outline: as §2
# [9] = target: T2, Phospholipase A2 (Apis mellifera); experiment: Inhibitory activity against bee secretory Phospholipase A2 enzyme when pre-incubated with Tris buffer for 15 minutes; outline: as §2
# [10] = target: T2, Phospholipase A2 (Apis mellifera); experiment: Inhibition against bee secretory PLA2 enzyme when pre-incubated for 5 minutes; outline: as §2
# [11] = target: T2, Phospholipase A2 (Apis mellifera); experiment: Inhibitory activity against bee secretory Phospholipase A2 enzyme when pre-incubated with Hydroxylamine for 60 minutes; outline: as §2
# Phospholipase A2 = target: T3, Phospholipase A2 (Apis mellifera, UniProt P00630); experiment: Inhibitory activity against bee secretory Phospholipase A2 enzyme
# T3 sequence (P00630 whole entry): T2 sequence (whole entry)
# [12] = target: T4, Phospholipase A2, membrane associated (Homo sapiens, UniProt P14555); experiment: Inhibitory activity against human synovial recombinant Phospholipase enzyme
# T4 sequence (P14555 whole entry): T1 sequence (whole entry)
# [13] = target: T2, Phospholipase A2 (Apis mellifera); experiment: Inhibitory activity against bee secretory Phospholipase A2 enzyme when pre-incubated with Tris buffer for 5 minutes; outline: as §2
# [14] = target: T2, Phospholipase A2 (Apis mellifera); experiment: Inhibitory activity against bee secretory Phospholipase A2 enzyme when pre-incubated for 15 minutes; outline: as §2
# [15] = target: T2, Phospholipase A2 (Apis mellifera); experiment: Inhibitory activity against secretory PLA2 enzyme (Bee venom) when pre-incubated with Hydroxylamine for 15 minutes; outline: as §2
# [16] = target: T2, Phospholipase A2 (Apis mellifera); experiment: Inhibitory activity against bee secretory Phospholipase A2 enzyme when pre-incubated for 60 minutes; outline: as §2
# [17] = target: T2, Phospholipase A2 (Apis mellifera); experiment: Inhibitory activity against bee secretory Phospholipase A2 enzyme when pre-incubated for 5 minutes; outline: as §2
# [18] = target: T2, Phospholipase A2 (Apis mellifera); experiment: Inhibitory activity against bee secretory Phospholipase A2 enzyme when pre-incubated with Hydroxylamine for 15 minutes; outline: as §2
# Sequence of Phospholipase A2, major isoenzyme (Sus scrofa) (P00592 23-146 limits assumed): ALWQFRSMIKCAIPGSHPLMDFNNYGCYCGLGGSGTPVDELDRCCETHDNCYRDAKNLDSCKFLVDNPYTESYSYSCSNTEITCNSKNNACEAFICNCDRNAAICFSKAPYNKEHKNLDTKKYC
Structure (SMILES),inhibition [3],inhibition [4],inhibition [5],inhibition [6],inhibition [7],inhibition [8],inhibition [9],inhibition [11],inhibition [13],inhibition [14],inhibition [16],further results
COc1ccc2c(c1)c(CC(=O)O)c(C)n2C(=O)c1ccc(Cl)cc1 [INDOMETHACIN],–,–,–,–,–,–,–,–,–,–,–,inhibition in vivo at 10 mg/kg (Mus musculus [1]): 40%; inhibition in vivo at 10 mg/kg (Mus musculus [2]): 42.3%
O=C1C=C(C2CC=C(Cc3ccccc3)CO2)C(O)O1 (stereo unspecified),7.6%,17.4%,15.5%,30.3%,–,–,–,–,–,–,–,–
O=C1C=C(C2CC=CCO2)C(O)O1 (stereo unspecified),10.1%,0.2%,42.3%,9.3%,–,–,–,–,–,–,–,–
CC(C)=CCC/C(C)=C/CC/C(C)=C/CC1=CCC(C2=CC(=O)OC2O)OC1O (stereo unspecified),33.6%,39.8%,74.6%,84.2%,75.2%,39.1%,80.9%,71.5%,80.8%,70.3%,95.1%,inhibition in vivo at 10 mg/kg (Mus musculus [1]): 42.9%; inhibition in vivo at 10 mg/kg (Mus musculus [2]): 43.2%; inhibition [10]: 48.4%; IC50 (Phospholipase A2): 0.5 µM; IC50 [12]: 0.9 µM; inhibition [15]: 56.9%
CC1=C(CC/C(C)=C/CCC2=CC[C@H](C3=CC(=O)O[C@H]3O)O[C@H]2O)C(C)(C)CCC1,–,32.3%,93.2%,62.5%,47.3%,21%,44.2%,43.1%,42.4%,63.3%,91.1%,inhibition [17]: 49.5%; inhibition [18]: 28%
O=C1C=C(C2CC=CC(O)O2)C(O)O1 (stereo unspecified),5.2%,1%,18.9%,0.7%,–,–,–,–,–,–,–,–
CC(C)=CCC/C(C)=C/CC/C(C)=C/CC1=CCC(C2=CC(=O)OC2O)OC1 (stereo unspecified),–,30%,63.1%,71.8%,65.3%,50.1%,58.7%,65.1%,58.5%,87.1%,99.7%,inhibition [17]: 85.6%; IC50 (Phospholipase A2): 1.7 µM; IC50 [12]: 4.2 µM; inhibition [18]: 51.1%
C=C1CCC[C@H]2[C@](C)(CCC3=CCC(C4=CC(=O)OC4O)OC3)[C@H](C)CC[C@]12C (stereo partly specified),–,–,–,–,98.4%,81.9%,95.4%,99.3%,95.4%,93.7%,100%,inhibition [17]: 85.8%; inhibition [18]: 89.4%
C/C=C/CC1=CCC(C2=CC(=O)OC2O)OC1O (stereo unspecified),1.8%,15.1%,21.2%,24.8%,–,–,–,–,–,–,–,–
CC1=CCC(C2=CC(=O)OC2O)OC1 (stereo unspecified),1.4%,5.6%,0.1%,8%,–,–,–,–,–,–,–,–
C/C=C/CC1=CCC(C2=CC(=O)OC2O)OC1 (stereo unspecified),7.1%,17.6%,24.8%,40.1%,–,–,–,–,–,–,–,–
CC1=CCC(C2=CC(=O)OC2O)OC1O (stereo unspecified),3%,6.8%,3.2%,14.9%,–,–,–,–,–,–,–,–
O=C1C=C(C2CC=C(Cc3ccccc3)C(O)O2)C(O)O1 (stereo unspecified),7.1%,16.1%,11.9%,16.1%,–,–,–,–,–,–,–,–
